Laboratory results from ChEMBL document CHEMBL4350961, “Discovery of Pyrrolo[3,2- d]pyrimidin-4-one Derivatives as a New Class of Potent and Cell-Active Inhibitors of P300/CBP-Associated Factor Bromodomain” (J Med Chem, 2019).
The source made the active and inactive calls. No cut-off for these calls is given here.

Tests used:
[1] = tested on: Angiopoietin-1 receptor (Homo sapiens), Q02763 [Q939H,Q940H]; test: Inhibition of human Tie2 Q939H/Q940H mutant (771 to end residues) using poly(Glu, Tyr) 4:1 as substrate measured after 40 mins in presence of [gamma33P]ATP by scintillation counting method
[2] = molecular target: Transcription initiation factor TFIID subunit 1 (Homo sapiens) (UniProt P21675); test: Binding affinity to human N-terminal His-tagged TAF1 bromodomain1 assessed as change in melting temperature at 10 uM by SYPRO orange dye-based fluorescence assay
Chain of Transcription initiation factor TFIID subunit 1 (Homo sapiens) (P21675 whole entry): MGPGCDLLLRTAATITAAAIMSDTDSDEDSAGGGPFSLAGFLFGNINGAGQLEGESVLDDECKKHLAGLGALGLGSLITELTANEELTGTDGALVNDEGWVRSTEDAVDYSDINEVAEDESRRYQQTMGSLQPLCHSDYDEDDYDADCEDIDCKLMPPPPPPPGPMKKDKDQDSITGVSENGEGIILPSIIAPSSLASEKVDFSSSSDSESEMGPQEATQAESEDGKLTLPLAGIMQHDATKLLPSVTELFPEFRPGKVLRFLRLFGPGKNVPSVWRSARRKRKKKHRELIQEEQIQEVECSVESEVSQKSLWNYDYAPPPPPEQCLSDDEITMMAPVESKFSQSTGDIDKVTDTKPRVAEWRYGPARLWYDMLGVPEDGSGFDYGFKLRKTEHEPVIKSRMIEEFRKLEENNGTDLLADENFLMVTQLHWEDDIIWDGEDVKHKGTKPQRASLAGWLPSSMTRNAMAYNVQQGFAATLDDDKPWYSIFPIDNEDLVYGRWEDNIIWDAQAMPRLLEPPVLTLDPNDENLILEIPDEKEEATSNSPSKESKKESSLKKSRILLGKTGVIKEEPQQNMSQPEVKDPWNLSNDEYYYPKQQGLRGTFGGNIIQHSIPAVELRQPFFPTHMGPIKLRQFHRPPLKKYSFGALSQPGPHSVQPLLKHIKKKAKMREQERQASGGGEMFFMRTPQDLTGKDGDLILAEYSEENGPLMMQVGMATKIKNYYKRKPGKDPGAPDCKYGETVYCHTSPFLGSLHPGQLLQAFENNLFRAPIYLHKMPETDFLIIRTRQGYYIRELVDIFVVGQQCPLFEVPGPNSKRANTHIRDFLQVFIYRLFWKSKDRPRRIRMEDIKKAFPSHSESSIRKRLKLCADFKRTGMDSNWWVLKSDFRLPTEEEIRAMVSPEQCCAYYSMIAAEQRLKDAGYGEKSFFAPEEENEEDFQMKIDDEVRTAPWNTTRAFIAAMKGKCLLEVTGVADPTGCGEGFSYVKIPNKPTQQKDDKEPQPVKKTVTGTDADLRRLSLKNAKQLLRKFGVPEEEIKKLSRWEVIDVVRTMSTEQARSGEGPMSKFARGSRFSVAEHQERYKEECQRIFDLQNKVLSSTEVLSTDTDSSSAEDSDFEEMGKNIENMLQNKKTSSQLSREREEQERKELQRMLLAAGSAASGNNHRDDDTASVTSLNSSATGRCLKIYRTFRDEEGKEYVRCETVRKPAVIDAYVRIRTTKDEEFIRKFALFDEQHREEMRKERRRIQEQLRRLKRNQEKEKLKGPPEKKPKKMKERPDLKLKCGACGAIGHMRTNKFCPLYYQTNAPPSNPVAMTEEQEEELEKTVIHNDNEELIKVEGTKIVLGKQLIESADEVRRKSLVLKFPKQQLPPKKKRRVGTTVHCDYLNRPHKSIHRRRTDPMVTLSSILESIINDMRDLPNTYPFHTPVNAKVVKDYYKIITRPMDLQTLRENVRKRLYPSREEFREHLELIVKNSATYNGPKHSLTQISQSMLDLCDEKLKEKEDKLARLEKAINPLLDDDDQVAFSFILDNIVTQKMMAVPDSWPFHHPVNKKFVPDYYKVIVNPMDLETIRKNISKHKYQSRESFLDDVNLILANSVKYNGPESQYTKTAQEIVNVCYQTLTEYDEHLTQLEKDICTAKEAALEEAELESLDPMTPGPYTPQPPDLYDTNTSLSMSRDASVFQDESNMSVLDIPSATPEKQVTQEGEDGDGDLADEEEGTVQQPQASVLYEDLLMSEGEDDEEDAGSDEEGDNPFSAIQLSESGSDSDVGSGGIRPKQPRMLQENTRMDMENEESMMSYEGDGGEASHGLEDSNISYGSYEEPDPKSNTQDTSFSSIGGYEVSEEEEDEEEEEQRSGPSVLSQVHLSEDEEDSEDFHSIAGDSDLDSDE
Procedure, shortened: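 Thermal shift with His-tagged human bromodomain at 2 μM final in 10 mM HEPES pH 7.5, 500 mM NaCl. Compound at 10 μM final with 0.1% DMSO; SYPRO Orange at 1:1000. Equilibrated 3 min at 25 °C, then heated from 25 to 95 °C at 1 °C/min. Melting temperature shift taken from fluorescence; at least duplicate.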

[3] = molecular target: Mitogen-activated protein kinase kinase kinase 5 (Homo sapiens) (UniProt Q99683); test: Inhibition of recombinant human ASK1 (649 to 946 residues) at 10 uM using myelin basic protein as substrate measured after 40 mins in presence of [gamma33P]ATP by scintillation counting method
[4] = molecular target: CDK3/Cyclin E (Homo sapiens) (UniProt P24864+Q00526); test: Inhibition of recombinant full-length human CDK3/cyclinE at 10 uM using histone H1 as substrate measured after 40 mins in presence of [gamma33P]ATP by scintillation counting method; type: protein-complex assay
[5] = molecular target: CDK17/Cyclin-Y (Homo sapiens) (UniProt Q00537+Q8ND76); test: Inhibition of human CDK17/cyclinY at 10 uM using PKSPKARKKL as substrate measured after 120 mins in presence of [gamma33P]ATP by scintillation counting method; type: protein-complex assay
Procedure, shortened: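 Kinase panel of 422 kinases screened by Eurofins KinaseProfiler at a single test-compound concentration of 10 µM.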

[6] = molecular target: Dual specificity tyrosine-phosphorylation-regulated kinase 1B (Homo sapiens) (UniProt Q9Y463); test: Inhibition of recombinant full-length human DYRK1B at 10 uM using RRRFRPASPLRGPPK as substrate measured after 40 mins in presence of [gamma33P]ATP by scintillation counting method
[7] = molecular target: Homeodomain-interacting protein kinase 4 (Homo sapiens) (UniProt Q8NE63); test: Inhibition of recombinant full-length human HIPK4 at 10 uM using RRRFRPASPLRGPPK as substrate measured after 40 mins in presence of [gamma33P]ATP by scintillation counting method
Chain of Homeodomain-interacting protein kinase 4 (Homo sapiens) (Q8NE63 whole entry): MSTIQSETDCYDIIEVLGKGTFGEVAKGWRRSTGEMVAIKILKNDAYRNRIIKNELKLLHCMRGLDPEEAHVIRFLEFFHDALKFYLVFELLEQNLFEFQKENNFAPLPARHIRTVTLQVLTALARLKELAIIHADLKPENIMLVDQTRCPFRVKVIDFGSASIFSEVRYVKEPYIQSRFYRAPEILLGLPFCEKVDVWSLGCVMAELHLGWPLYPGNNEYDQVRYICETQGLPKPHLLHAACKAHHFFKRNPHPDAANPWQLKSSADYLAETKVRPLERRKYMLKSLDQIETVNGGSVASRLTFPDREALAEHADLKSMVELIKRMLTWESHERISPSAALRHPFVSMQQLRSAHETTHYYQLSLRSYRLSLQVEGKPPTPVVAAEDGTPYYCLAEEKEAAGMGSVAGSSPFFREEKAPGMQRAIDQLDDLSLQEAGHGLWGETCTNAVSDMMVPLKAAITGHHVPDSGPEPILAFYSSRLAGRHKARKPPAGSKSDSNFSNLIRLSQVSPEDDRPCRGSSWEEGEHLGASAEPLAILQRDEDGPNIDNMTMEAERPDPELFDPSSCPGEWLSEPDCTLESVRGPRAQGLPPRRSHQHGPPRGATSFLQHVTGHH

[8] = molecular target: Mitogen-activated protein kinase 8 (Homo sapiens) (UniProt P45983); test: Inhibition of recombinant full-length human JNK1alpha1 at 10 uM using ATF2 as substrate measured after 40 mins in presence of [gamma33P]ATP by scintillation counting method
Chain of Mitogen-activated protein kinase 8 (Homo sapiens) (P45983 whole entry): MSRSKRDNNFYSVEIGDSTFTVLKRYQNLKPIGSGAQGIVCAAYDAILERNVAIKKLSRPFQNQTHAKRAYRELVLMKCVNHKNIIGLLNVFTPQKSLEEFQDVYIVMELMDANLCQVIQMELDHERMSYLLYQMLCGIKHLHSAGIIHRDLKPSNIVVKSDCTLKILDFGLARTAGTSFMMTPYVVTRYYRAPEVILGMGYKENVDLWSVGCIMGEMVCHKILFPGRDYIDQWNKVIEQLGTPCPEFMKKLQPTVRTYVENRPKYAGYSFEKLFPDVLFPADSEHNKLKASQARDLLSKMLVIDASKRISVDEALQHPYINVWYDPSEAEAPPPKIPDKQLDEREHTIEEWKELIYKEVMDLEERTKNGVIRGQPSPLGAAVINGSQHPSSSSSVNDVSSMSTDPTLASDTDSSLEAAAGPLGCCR

Homo sapiens [9] = species: Homo sapiens; test: Inhibition of recombinant full-length human JNK2alpha2 S51N mutant at 10 uM using ATF2 as substrate measured after 40 mins in presence of [gamma33P]ATP by scintillation counting method
[10] = molecular target: Tyrosine-protein kinase Lck (Homo sapiens) (UniProt P06239); test: Inhibition of recombinant full-length human Lck at 10 uM using KVEKIGEGTYGVV as substrate measured after 40 mins in presence of [gamma33P]ATP by scintillation counting method
[11] = molecular target: Tyrosine-protein kinase Lyn (Mus musculus) (UniProt P25911); test: Inhibition of mouse Lyn at 10 uM
[12] = molecular target: Leucine-rich repeat serine/threonine-protein kinase 2 (Homo sapiens) (UniProt Q5S007); test: Inhibition of recombinant human LRRK2 (970 to end residues) at 10 uM using RLGRDKYKTLRQIRQ as substrate measured after 40 mins in presence of [gamma33P]ATP by scintillation counting method
[13] = molecular target: SRSF protein kinase 3 (Homo sapiens) (UniProt Q9UPE1); test: Inhibition of recombinant full-length human MSSK1 at 10 uM using ERMRPRKRQGSVRRRV as substrate measured after 40 mins in presence of [gamma33P]ATP by scintillation counting method
[14] = molecular target: Serine/threonine-protein kinase mTOR (Homo sapiens) (UniProt P42345); test: Inhibition of recombinant full-length human mTOR at 10 uM measured after 40 mins in presence of [gamma33P]ATP by scintillation counting method
[15] = molecular target: Serine/threonine-protein kinase PAK 3 (Homo sapiens) (UniProt O75914); test: Inhibition of recombinant full-length human PAK3 at 10 uM using RRRLSFAEPG as substrate measured after 40 mins in presence of [gamma33P]ATP by scintillation counting method
[16] = molecular target: Protein kinase C delta type (Homo sapiens) (UniProt Q05655); test: Inhibition of recombinant human PKCdelta (2 to end residues) at 10 uM using ERMRPRKRQGSVRRRV as substrate measured after 40 mins in presence of [gamma33P]ATP by scintillation counting method
Homo sapiens [17] = species: Homo sapiens; test: Inhibition of recombinant human Plk4 S34T mutant (1 to 273 residues) at 10 uM using casein as substrate measured after 40 mins in presence of [gamma33P]ATP by scintillation counting method
[18] = tested on: Ribosomal protein S6 kinase alpha-1 (Rattus norvegicus), Q63531 [S637N,G697A]; test: Inhibition of recombinant full-length rat Rsk1 S637N/G697A mutant at 10 uM using KKKNRTLSVA as substrate measured after 40 mins in presence of [gamma33P]ATP by scintillation counting method
Chain of Ribosomal protein S6 kinase alpha-1 (Rattus norvegicus), Q63531 [S637N,G697A] (Q63531 whole entry S637N/G697A, the tested form may be a part): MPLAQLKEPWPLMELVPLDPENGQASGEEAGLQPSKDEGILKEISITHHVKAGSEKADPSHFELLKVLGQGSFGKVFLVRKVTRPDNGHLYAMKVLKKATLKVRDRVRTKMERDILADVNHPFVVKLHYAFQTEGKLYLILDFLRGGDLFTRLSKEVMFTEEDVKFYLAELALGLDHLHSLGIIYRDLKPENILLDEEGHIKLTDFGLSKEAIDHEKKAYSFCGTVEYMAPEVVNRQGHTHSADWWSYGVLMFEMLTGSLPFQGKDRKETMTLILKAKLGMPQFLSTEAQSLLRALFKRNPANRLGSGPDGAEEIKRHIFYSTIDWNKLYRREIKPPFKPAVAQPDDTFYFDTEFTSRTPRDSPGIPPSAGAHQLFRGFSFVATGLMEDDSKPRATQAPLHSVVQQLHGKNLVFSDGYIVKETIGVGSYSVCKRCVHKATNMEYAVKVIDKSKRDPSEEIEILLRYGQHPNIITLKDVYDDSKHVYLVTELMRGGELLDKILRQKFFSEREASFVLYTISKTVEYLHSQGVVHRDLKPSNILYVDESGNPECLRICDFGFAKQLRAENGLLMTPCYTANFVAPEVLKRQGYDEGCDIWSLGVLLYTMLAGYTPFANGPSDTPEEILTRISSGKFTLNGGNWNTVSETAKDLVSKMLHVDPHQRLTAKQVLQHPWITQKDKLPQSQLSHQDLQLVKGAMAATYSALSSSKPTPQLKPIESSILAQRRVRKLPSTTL

[19] = molecular target: TRAF2 and NCK-interacting protein kinase (Homo sapiens) (UniProt Q9UKE5); test: Inhibition of human TNIK (1 to 367 residues) using RLGRDKYKTLRQIRQ as substrate measured after 40 mins in presence of [gamma33P]ATP by scintillation counting method
Chain of TRAF2 and NCK-interacting protein kinase (Homo sapiens) (Q9UKE5 whole entry, looked up, the tested form may be a part): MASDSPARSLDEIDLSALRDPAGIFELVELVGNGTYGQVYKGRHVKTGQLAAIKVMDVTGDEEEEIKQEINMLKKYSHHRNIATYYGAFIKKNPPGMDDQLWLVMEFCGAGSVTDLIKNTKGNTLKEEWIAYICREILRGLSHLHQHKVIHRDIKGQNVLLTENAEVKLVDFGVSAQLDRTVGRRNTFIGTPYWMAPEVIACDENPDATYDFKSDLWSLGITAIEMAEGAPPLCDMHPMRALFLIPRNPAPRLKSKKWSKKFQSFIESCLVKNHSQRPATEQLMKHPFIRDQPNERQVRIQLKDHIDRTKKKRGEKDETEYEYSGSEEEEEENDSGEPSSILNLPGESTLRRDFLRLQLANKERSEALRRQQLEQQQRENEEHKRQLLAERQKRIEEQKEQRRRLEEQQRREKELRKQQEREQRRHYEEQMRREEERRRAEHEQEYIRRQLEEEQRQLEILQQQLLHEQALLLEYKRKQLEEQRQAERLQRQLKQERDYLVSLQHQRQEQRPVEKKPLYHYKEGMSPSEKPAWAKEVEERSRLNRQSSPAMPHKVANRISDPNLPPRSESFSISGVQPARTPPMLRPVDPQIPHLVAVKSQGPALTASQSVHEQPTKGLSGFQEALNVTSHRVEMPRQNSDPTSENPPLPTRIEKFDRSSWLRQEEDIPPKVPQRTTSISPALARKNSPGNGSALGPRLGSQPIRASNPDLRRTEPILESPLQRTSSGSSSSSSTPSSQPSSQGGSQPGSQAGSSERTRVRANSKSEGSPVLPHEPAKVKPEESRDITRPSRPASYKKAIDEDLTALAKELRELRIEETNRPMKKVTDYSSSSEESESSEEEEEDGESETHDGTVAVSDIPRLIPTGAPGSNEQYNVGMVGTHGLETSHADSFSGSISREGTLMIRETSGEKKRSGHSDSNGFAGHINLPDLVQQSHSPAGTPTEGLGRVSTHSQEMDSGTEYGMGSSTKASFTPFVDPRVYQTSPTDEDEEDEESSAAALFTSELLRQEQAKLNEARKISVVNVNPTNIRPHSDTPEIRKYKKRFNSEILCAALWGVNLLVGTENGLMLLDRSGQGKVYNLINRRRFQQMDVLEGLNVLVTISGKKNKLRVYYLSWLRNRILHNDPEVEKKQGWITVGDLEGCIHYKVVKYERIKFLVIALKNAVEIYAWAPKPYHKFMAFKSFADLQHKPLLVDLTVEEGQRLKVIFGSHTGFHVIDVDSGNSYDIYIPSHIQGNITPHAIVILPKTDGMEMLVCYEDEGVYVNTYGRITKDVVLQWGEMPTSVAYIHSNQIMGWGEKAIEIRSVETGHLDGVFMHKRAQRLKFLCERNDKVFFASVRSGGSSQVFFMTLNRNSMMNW

[20] = molecular target: Testis-specific serine/threonine-protein kinase 4 (Homo sapiens) (UniProt Q6SA08); test: Inhibition of recombinant full-length human TSSK4 at 10 uM using KKLNRTLSFAEPG as substrate measured after 40 mins in presence of [gamma33P]ATP by scintillation counting method
[21] = molecular target: Tau-tubulin kinase 1 (Homo sapiens) (UniProt Q5TCY1); test: Inhibition of human TTBK1 (1 to 479 residues) using Casein as substrate measured after 40 mins in presence of [gamma33P]ATP by scintillation counting method
[22] = molecular target: PI3K p110 beta/p85 alpha (Homo sapiens) (UniProt P27986+P42338); test: Inhibition of recombinant full-length human PI3K p110beta/p85alpha at 10 uM using phosphatidylinositol-4, 5-bisphosphate as substrate measured after 40 mins by fluorescence assay; type: protein-complex assay
[23] = molecular target: PI3K p110 delta/p85 alpha (Mus musculus) (UniProt P26450+O35904); test: Inhibition of recombinant full-length mouse PI3K p110delta/p85alpha at 10 uM using phosphatidylinositol-4, 5-bisphosphate as substrate measured after 40 mins by HTRF assay; type: protein-complex assay

CN1C[C@H](Nc2nc3cc[nH]c3c(=O)n2C)C[C@H](c2ccc3c(c2)OCCO3)C1
inhibition [1]: inactive
ΔTm [2]: 0.2 °C
inhibition [3]: inactive
inhibition [4]: inactive
inhibition [5]: inactive
inhibition [6]: inactive
inhibition [7]: inactive
inhibition [8]: inactive
inhibition (Homo sapiens [9]): inactive
inhibition [10]: inactive
inhibition [11]: inactive
inhibition [12]: inactive
inhibition [13]: inactive
inhibition [14]: inactive
inhibition [15]: inactive
inhibition [16]: inactive
inhibition (Homo sapiens [17]): inactive
inhibition [18]: inactive
inhibition [19]: inactive
inhibition [20]: inactive
inhibition [21]: inactive
inhibition [22]: inactive
inhibition [23]: inactive
